High-throughput results from PubChem BioAssay.
HTRA1 inhibitor: blocks human HTRA1 serine peptidase. Q92743. recombinant HTRA1, FP-rhodamine activity-based probe, fluorescence polarization. inhibition, % at 5.96 µM. hit rate 0.5% among 340,000. AID 504803; in the data active = inhibition above about 36%;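 also: 0% = enzyme with DMSO and 100% = wells lacking enzyme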
TCR-CD3 inh: human TCR-CD3 binding inhibition | hit rate 0.37% among 360,000 | AID 651800 | TAMRA-labeled TCR probe fluorescence, biochemical | inhibition, % at 9.4 µM; in the data active = inhibition above about 19%;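 also: recombinant mutant TCR 2C K166C tagged with TAMRA read by polarization; 0% = receptor in buffer alone and 100% = receptor with positive control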
SIAE primary: human SIAE inhibition, primary screen; SIAE FP-Rh probe binding, fluorescence polarization; hit rate 0.69% among 370,000; AID 1053197; inhibition, % at 9.66 µM;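 active = inhibition above a cutoff: mean of compounds within the control limits plus 3 SD of those, cut at about 17% in these data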;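 also: 0% = plate median of compound wells and 100% = probe without SIAE protein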
ABHD4 inh: inhibitors of mouse ABHD4 | Q8VD66 | AID 720543 | hit rate 0.54% among 370,000 | inhibition, % at 8.92 µM | purified mABHD4, FP-Rh probe fluorescence polarization;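 active = inhibition exceeding the mean over every tested compound plus 3 SD, cut at about 30% in these data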;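 also: 0% = plate median of compound wells and 100% = S159A mutant with DMSO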
Target sequence (Q8VD66 whole entry, looked up): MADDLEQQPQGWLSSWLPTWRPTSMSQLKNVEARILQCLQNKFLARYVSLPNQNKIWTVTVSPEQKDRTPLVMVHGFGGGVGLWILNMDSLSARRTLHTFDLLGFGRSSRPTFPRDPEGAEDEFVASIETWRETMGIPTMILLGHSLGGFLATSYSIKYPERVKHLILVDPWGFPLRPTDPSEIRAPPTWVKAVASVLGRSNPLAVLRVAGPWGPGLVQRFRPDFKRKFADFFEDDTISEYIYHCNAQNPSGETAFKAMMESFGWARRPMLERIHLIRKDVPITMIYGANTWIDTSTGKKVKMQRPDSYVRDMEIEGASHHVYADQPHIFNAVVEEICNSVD
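Material: mouse ABHD4 enzyme, wild type; Benchmarks: S159A mutant high control, sample median low control; Buffer or medium: HEPES pH 7.0, NaCl, Pluronic buffer; Signal: fluorescence polarization; Read-out: percent inhibition of probe binding, normalized to plate controls; Timing: pre-incubation 45 min, probe exposure 60 min, at 25 °C; Dosing: 8.92 µM, single dose.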
PRMT1 FP inh: inhibitors of human PRMT1. recombinant PRMT1, activity-based probe fluorescence polarization. inhibition, % at 2.79 µM. hit rate 1.3% among 370,000. AID 652257;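 active = inhibition above about 21% made by adding two undisclosed values, limit read from the data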
SIAE inh conf: confirmation of human SIAE inhibitors; SIAE FP-Rh activity-based probe, fluorescence polarization; hit rate 13% among 2,300; AID 1117263; shares compounds with SIAE primary; inhibition, % at 9.66 µM;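 active = mean inhibition of the replicates above the hit cutoff set in the primary screen, cut at about 17% in these data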;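 also: 0% = SIAE with DMSO and probe and 100% = probe without SIAE; inhibitors lower polarization as more probe stays unbound to SIAE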
The depositor's hits bear a star; / = no result shown; + = active, no number. A selection: hits, their analogues and other compounds. The true share with any hit is near 2.6%.

SMILES | HTRA1 inhibitor | TCR-CD3 inh | SIAE primary | ABHD4 inh | PRMT1 FP inh | SIAE inh conf
COCCCN1C(=O)[C@H](CC(=O)NCCCN2CCCC2=O)[C@]2(C(=O)OC)CCCCC=C12 | / | / | -14 | -2 | -5 | /
C=CCNC(=S)N/N=C/c1ccc(-c2ccc(OC)cc2)o1 | -8 | 3 | 19* | 14 | 5 | 2
CCOC(=O)CCCNC(=O)O[C@@H]1CC[C@@]23CCCN2C(=O)CCC[C@H]3C1 | / | / | -5 | 1 | -4 | /
COc1cc(C(=O)Nc2scc(-c3ccc(C)cc3)c2C(=O)O)cc(OC)c1OC | -3 | 5 | 41* | -15 | -1 | 35*
COc1cc(/C=N\NC(=O)c2ccc(Cn3cc(Br)c([N+](=O)[O-])n3)o2)cc(OC)c1O | 4 | 4 | 17* | 8 | 3 | 6
COc1cccc(N2CCN(CC(=O)N(C)Cc3ccccc3Cl)CC2)c1 | / | / | 4 | 6 | -1 | /
Cc1sc2nc(Cc3ccccc3)[nH]c(=O)c2c1-c1ccccc1 | 2 | -2 | 7 | -3 | -4 | /
CC(C)N(C[C@@H]1CSCCS(=O)(=O)N1)C1CCCCC1 | / | 5 | 2 | 5 | -2 | /
CCOC(=O)C1=C(C)N=c2sc(=Cc3cc(Cl)c(OCC(=O)O)c(Cl)c3)c(=O)n2C1c1cccc(OC)c1 (stereo not given) | / | -2 | -31 | -7 | 13 | /
C[C@H]1CCCN1c1cccc2c1S(=O)(=O)N(C1CC1)CCCO2 | / | / | 5 | 3 | -1 | /
CCCCc1ccc(NC(=S)Nc2ccc(Nc3ccc(OC)cc3)cc2)cc1 | 31 | -5 | 27* | 25 | 10 | 13
O=C(Nc1ccc(F)cc1)OCCCN1C(=O)CCC12CCCCC2 | / | / | 9 | -9 | -3 | /
Oc1ccc(/C=N/Nc2ncnc3nc[nH]c23)cc1 | 4 | 3 | 18* | 2 | -1 | -2
CC(=O)c1c(C)[nH]c(C(=O)NCc2ccccc2)c1C | -1 | 3 | 26* | 0 | -2 | -1
CCC(C)(C)n1nnnc1C(C(C)C)N(Cc1cccnc1)Cc1ccco1 (stereo not given) | -3 | 3 | 13 | 5 | -2 | /
CN(C)c1ccnc(Nc2ccccc2)c1C#N | / | 0 | 5 | -3 | -2 | /
O=C(N/N=C/c1c(O)ccc2ccccc12)Nc1ccccc1 | / | 4 | 52* | 29 | -2 | 49*
O=C1CCCc2ccccc2N1Cc1ccc(F)cc1 | 3 | -6 | -1 | 3 | 2 | /
COc1ccc(NC(=O)CC2SC(=NCC3CCCO3)NC2=O)cc1 (stereo not given) | 0 | 1 | 17* | 1 | 2 | -3
O=C(NN=Cc1ccc(-c2ccccc2)cc1)c1cc(-c2ccc(Cl)cc2)n[nH]1 | / | / | -1 | -11 | -4 | /
Cc1ccc(Cn2cc(COC(=O)N3CCOCC3)nn2)cc1 | / | / | 1 | -2 | -6 | /
CCCCOCCCNC(=O)C[C@@H]1C(=O)N(Cc2ccc(OC)cc2)C2=CCN(C(=O)OC(C)(C)C)C[C@]21C(=O)OCC | / | / | 7 | 7 | -4 | /
CCC(C)N(C(=O)c1ccc(CNC(=O)c2cccc(Br)c2)cc1)C(C)CC (stereo not given) | / | / | 6 | -5 | 2 | /
O=C(COc1ccc(Cl)cc1Cl)N1CCCCCC1 | -9 | 5 | 18* | -6 | -2 | -3
CCNC(=O)NC(=O)C(C)Sc1nnc(COc2ccccc2Cl)o1 (stereo not given) | -2 | 4 | 29* | 2 | -1 | 1
SMILES | HTRA1 inhibitor | TCR-CD3 inh | SIAE primary | ABHD4 inh | PRMT1 FP inh | SIAE inh conf
CN(CCCOC(=O)c1cccs1)C1CN(Cc2cn(Cc3ccccc3Cl)nn2)S(=O)(=O)C1 (stereo not given) | / | / | -2 | -2 | 2 | /
Nc1nnc(-c2ccco2)s1 | 4 | 3 | 6 | 7 | 10 | /
CCn1c2ccccc2c2cc(NC(=O)c3ccccc3[N+](=O)[O-])ccc21 | 8 | 3 | 21* | -2 | -1 | 10
C=CCOc1ccc(CNn2cn[nH]c2=S)cc1OC | -1 | -6 | 9 | 4 | -2 | /
NC(=O)c1ccc(NC(=O)CN2CCN(S(=O)(=O)c3ccc4c(c3)OCCO4)CC2)cc1 | -7 | -8 | -4 | -12 | 6 | /
O=C(O)c1cccc(NC(=O)c2cccc(S(=O)(=O)Nc3cccc([N+](=O)[O-])c3)c2)c1 | -1 | -5 | -9 | -9 | 4 | /
O=C(CCCl)NC1CCCCN(Cc2ccc(OC(F)(F)F)cc2)C1=O (stereo not given) | / | / | 5 | -3 | -5 | /
O=C(Oc1coc(CSc2ncccn2)cc1=O)c1ccc([N+](=O)[O-])cc1 | / | / | 4 | 5 | -1 | /
COc1ccc(NC(=O)N(C)C[C@H]2OCCCC[C@H](C)Oc3ccc(NC(=O)Nc4ccc5c(c4)OCO5)cc3C(=O)N([C@@H](C)CO)C[C@@H]2C)cc1 | 9 | 1 | 23* | 11 | 0 | 6
COCCNC(=O)c1ccc(N2CC3CC(C2)c2cccc(=O)n2C3)c(NC(=O)c2cc(OC)cc(OC)c2)c1 (stereo not given) | 2 | -4 | -1 | 7 | 2 | /
COc1cccc(NC(=O)C2CC(=O)N=C(N)S2)c1 (stereo not given) | 7 | 3 | 2 | -2 | -1 | /
COC(=O)CSc1nc(-c2ccc(F)cc2)cc(C(F)(F)F)n1 | -4 | 10 | 28* | 1 | -2 | 1
C=CCn1c(SCC(=O)N(CC)C2CCS(=O)(=O)C2)nc2sc3c(c2c1=O)CCC3 (stereo not given) | -5 | 0 | 18* | 2 | -1 | 9
COc1cccc(OCC(O)CN2CCN(c3ccc(Cl)cc3)CC2)c1 (stereo not given) | 1 | 1 | 19* | -5 | -5 | 0
CCOc1ccc(/C=N/Nc2cc(N3CCOCC3)nc(C)n2)c(O)c1 | 5 | -11 | 31* | 8 | 2 | 26*
O=C(Nc1ccc([N+](=O)[O-])cc1)Nc1ccc(N2CCOCC2)c2nonc12 | 2 | 3 | 19* | 0 | -9 | 11
O=C(COC(=O)c1cnccn1)N=c1sccn1Cc1ccccc1Cl | 0 | 12 | 20* | 1 | 1 | -3
CCc1cccc2c(N=O)c(O)[nH]c12 | 13 | 2 | 21* | -2 | 1 | 15
CC(C)N(Cc1nc2ccccc2c(=O)[nH]1)C(=O)c1ccc(NC(=O)CSc2nnnn2C)cc1 | -4 | -2 | 18* | 0 | -1 | -4
CCOc1ccc(/C=N/Nc2cc(C)nc(N3CCOCC3)n2)cc1 | -1 | -5 | -3 | -14 | 3 | /
O=C1N=c2ccccc2=C1c1sc(=S)n(NC(=O)c2cccc(O)c2)c1O | 0 | 2 | 29* | 26 | 3 | 33*
CCCCCCCCN1C(=O)[C@@H](CC(=O)NCCCN2CCCC2=O)C[C@@]2(C(=O)OC)C1=C[C@H](C(C)C)O[C@@H]2C1CC1 | / | / | -1 | -4 | -4 | /
COC(=O)C1CN(Cc2ccc(Cl)cc2)CCS(=O)(=O)N1Cc1cn(Cc2ccc(F)cc2)nn1 (stereo not given) | / | / | 2 | -2 | -2 | /
CC(=O)NCCC(=O)Nc1cc(S(=O)(=O)Nc2ccc(Cl)cc2)ccc1N1CCCC1 | -3 | 7 | 18* | 4 | 3 | 4
